Results reported in ChEMBL document CHEMBL3351709, “Limonoids from the seeds of Swietenia macrophylla with inhibitory activity against dengue virus 2” (J Nat Prod, 2014).

Tests used:
dengue virus type 2 = assay: Antiviral activity against dengue virus 2 infected in human HuH7 cells after 72 hrs by Western blot and ECL detection based assay; format: functional, organism-based; conditions: Huh-7, 72 h
Outline: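 Huh-7 cells (ATCC) in DMEM with 10% FBS, 1% nonessential amino acids and 1% antibiotic-antimycotic, 37 °C, 5% CO2. Seeded at 5 × 10^4 cells/mL/well for 12–16 h, then infected with DENV-2 strain 16681 at MOI 0.2 for 2 h at 37 °C. Washed with PBS and refed with compound in DMEM–10% FBS. At 72 h p.i., NS2B Western blot with GAPDH loading control and ECL detection. Ribavirin as reference.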

[1] = Cytotoxicity against human HuH7 cells after 72 hrs by MTS assay; format: cell-based, Huh-7
[2] = Selectivity index, ratio of CC50 against human HuH7 cells to EC50 against dengue virus 2; format: toxicity, cell-based, Huh-7; conditions: read-out: Ratio CC50/EC50

## C/C=C(\C)C(=O)O[C@@H]1[C@H]2C=C3[C@@H]4CC(=O)O[C@@H](c5ccoc5)[C@]4(C)CC[C@@H]3[C@@](C)(C2=O)[C@@H]([C@@H](OC(C)=O)C(=O)OC)C1(C)C
Dengue virus type 2
  EC50: 6.3 µM
[1]
  CC50 at 72 h: 83 µM
[2]
  selectivity ratio: 13.2

## CC1(C)C(=O)C=C[C@]2(C)[C@H]3CC[C@@]4(C)[C@H](c5ccoc5)OC(=O)[C@H]5O[C@]54[C@]3(C)[C@H](O)C[C@@H]12 [DEACETYLGEDUNIN]
Dengue virus type 2
  EC50: 12.5 µM
[1]
  CC50 at 72 h: 105 µM
[2]
  selectivity ratio: 8.4

## NC(=O)c1ncn([C@@H]2O[C@H](CO)[C@@H](O)[C@H]2O)n1 [RIBAVIRIN]
Dengue virus type 2
  EC50: 12.6 µM
[2]
  selectivity ratio: 4.47

## CC[C@H](C)C(=O)O[C@@H]1[C@@H]2C(=O)[C@](C)(C3CC[C@]4(C)[C@@H](CC(=O)O[C@H]4c4ccoc4)[C@]34O[C@H]24)[C@@H]([C@@H](O)C(=O)OC)C1(C)C (some centres undefined)
Dengue virus type 2
  EC50: 7.2 µM
[1]
  CC50 at 72 h: > 200 µM
[2]
  selectivity ratio: > 27.7

## C=C1[C@@H]2CC[C@@]3(C)[C@H](c4ccoc4)OC(=O)C[C@]13O[C@H]1CC(=O)C(C)(C)[C@H](CC(=O)OC)[C@]12C [METHYLANGOLENSATE]
Dengue virus type 2
  EC50: 4.3 µM
[1]
  CC50 at 72 h: 116 µM
[2]
  selectivity ratio: 27
